Series [1] is described as follows: Observed permeability in MDCK2 cells assessed as basolateral to apical transport at 50 uM after 0.5 to 1 hrs by HPLC method. The format is ADME, cell-based, Canis lupus familiaris. The conditions noted are these: dog, mdck-ii. Put shortly: (§1)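 Mock (empty pcDNA3.1) or rat Abcg2/human ABCG2-transfected MDCKII, G418-selected, seeded on 3.0-μm Transwell filters at 1.0×10^6 cells/well, grown 4 days to TEER >200 Ω·cm². Single isomer loaded apical or basolateral in serum-free Opti-MEM I with 0.2 μCi/ml [3H]mannitol, 37°C 5% CO2. Receiver sampled at 0.5 and 1 h. Quantified by HPLC-UV 290 nm. Permeability = initial rate/(area × donor concentration). Efflux ratio = B→A rate / A→B rate. n = 3, mean ± S.D.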

For series [2], the target named is T1, ABCG2 (Homo sapiens, UniProt Q9UNQ0).
T1 sequence (Q9UNQ0 whole entry): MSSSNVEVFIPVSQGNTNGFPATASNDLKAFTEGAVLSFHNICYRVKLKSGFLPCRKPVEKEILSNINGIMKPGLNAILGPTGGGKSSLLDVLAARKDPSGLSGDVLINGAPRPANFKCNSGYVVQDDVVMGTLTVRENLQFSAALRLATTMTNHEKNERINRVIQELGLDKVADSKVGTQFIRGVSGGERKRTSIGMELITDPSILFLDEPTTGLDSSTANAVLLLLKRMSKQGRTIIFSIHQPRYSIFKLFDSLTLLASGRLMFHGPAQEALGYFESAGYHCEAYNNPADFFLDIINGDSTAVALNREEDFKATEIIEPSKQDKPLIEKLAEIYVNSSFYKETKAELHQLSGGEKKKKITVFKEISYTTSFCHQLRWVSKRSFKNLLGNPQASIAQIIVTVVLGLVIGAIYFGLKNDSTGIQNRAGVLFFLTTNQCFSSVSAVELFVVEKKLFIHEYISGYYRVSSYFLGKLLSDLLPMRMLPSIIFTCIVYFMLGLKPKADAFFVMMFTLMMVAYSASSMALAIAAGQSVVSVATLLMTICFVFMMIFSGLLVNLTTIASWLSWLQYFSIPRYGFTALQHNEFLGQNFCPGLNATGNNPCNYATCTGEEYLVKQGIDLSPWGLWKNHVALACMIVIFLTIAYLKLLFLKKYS
Nature of the series: Asymmetry efflux ratio in MDCK2 cells expressing human ABCG2 assessed as ABCG2-mediated drug transport ratio at 10 uM after 0.5 to 1 hrs by HPLC method. Type of series: ADME, cell-based. The gist of the method: as §1

The target in series [3] is T2, Broad substrate specificity ATP-binding cassette transporter ABCG2 (Homo sapiens, UniProt Q9UNQ0).
T2 sequence (Q9UNQ0 whole entry): T1 sequence (Q9UNQ0 whole entry)
Nature of the series: Observed permeability in MDCK2 cells expressing human ABCG2 assessed as ABCG2-mediated apical to basolateral transport at 3 uM after 0.5 to 1 hrs by HPLC method. The format is ADME, cell-based. The note with it: mdck-ii. Put shortly:
as §1

For series [4], the target named is T3, ABCG2 (Rattus norvegicus, UniProt Q80W57).
T3 sequence (Q80W57 whole entry): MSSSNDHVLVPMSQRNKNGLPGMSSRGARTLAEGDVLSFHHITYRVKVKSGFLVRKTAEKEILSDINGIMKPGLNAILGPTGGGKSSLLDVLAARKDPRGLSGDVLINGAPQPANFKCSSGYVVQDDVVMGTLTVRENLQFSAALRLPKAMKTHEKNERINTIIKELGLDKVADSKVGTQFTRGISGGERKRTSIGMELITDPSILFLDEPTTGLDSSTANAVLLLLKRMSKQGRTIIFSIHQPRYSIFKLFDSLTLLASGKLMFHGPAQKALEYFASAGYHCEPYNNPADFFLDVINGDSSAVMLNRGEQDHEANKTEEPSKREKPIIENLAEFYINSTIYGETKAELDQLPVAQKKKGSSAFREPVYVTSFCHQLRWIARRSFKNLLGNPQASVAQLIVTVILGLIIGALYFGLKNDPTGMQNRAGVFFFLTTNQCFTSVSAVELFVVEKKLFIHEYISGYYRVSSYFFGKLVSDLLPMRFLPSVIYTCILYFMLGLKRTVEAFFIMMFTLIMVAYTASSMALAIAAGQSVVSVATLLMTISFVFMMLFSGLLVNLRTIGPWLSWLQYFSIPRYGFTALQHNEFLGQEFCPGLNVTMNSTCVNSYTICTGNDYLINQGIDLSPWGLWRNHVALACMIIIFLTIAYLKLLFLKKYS
Briefly: Asymmetry efflux ratio in MDCK2 cells expressing rat ABCG2 assessed as ABCG2-mediated drug transport ratio at 10 uM after 0.5 to 1 hrs by HPLC method. The format is ADME, cell-based. Put shortly:
as §1

Series [5] in a line: Asymmetry efflux ratio in MDCK2 cells assessed as drug transport ratio at 10 uM after 0.5 to 1 hrs by HPLC method. Type of series: ADME, cell-based, Canis lupus familiaris, MDCK-II. The note with it: dog, MDCK. Put shortly: as §1
Series [6] deals with T2, Broad substrate specificity ATP-binding cassette transporter ABCG2. Nature of the series: Observed permeability in MDCK2 cells expressing human ABCG2 assessed as ABCG2-mediated basolateral to apical transport at 10 uM after 0.5 to 1 hrs by HPLC method. Type of series: ADME, cell-based. The conditions noted are these: mdck-ii. The gist of the method:
as §1

Series [7] is described as follows: Observed permeability in MDCK2 cells assessed as basolateral to apical transport at 30 uM after 0.5 to 1 hrs by HPLC method. Type of series: ADME, cell-based, Canis lupus familiaris. The note with it: dog, mdck-ii. Put shortly:
as §1

Series [8] can be described thus: Observed permeability in MDCK2 cells assessed as basolateral to apical transport at 10 uM after 0.5 to 1 hrs by HPLC method. Type of series: ADME, cell-based, Canis lupus familiaris. The conditions noted are these: dog, mdck-ii. The gist of the method: as §1
Series [9] addresses T3, ABCG2. Nature of the series: Asymmetry efflux ratio in MDCK2 cells expressing rat ABCG2 assessed as ABCG2-mediated drug transport ratio at 200 uM after 0.5 to 1 hrs by HPLC method. Type of series: ADME, cell-based. The gist of the method:
as §1

Series [10] concerns the target T2, Broad substrate specificity ATP-binding cassette transporter ABCG2. Briefly: Observed permeability in MDCK2 cells expressing human ABCG2 assessed as ABCG2-mediated basolateral to apical transport at 200 uM after 0.5 to 1 hrs by HPLC method. Type of series: ADME, cell-based. The conditions noted are these: mdck-ii. The gist of the method:
as §1

A short description of series [11]: Observed permeability in MDCK2 cells assessed as basolateral to apical transport at 200 uM after 0.5 to 1 hrs by HPLC method. The note with it: dog, mdck-ii. Type of series: ADME, cell-based, Canis lupus familiaris. Put shortly:
as §1

The target in series [12] is T1, ABCG2. Nature of the series: Asymmetry efflux ratio in MDCK2 cells expressing human ABCG2 assessed as ABCG2-mediated drug transport ratio at 200 uM after 0.5 to 1 hrs by HPLC method. Type of series: ADME, cell-based. Put shortly: as §1
Series [13] in a line: Asymmetry efflux ratio in MDCK2 cells assessed as drug transport ratio at 30 uM after 0.5 to 1 hrs by HPLC method. Type of series: ADME, cell-based, Canis lupus familiaris, MDCK-II. The conditions noted are these: dog, MDCK. The gist of the method: as §1
Series [14] is described as follows: Observed permeability in MDCK2 cells assessed as basolateral to apical transport at 3 to 200 uM after 0.5 to 1 hrs by HPLC method. Type of series: ADME, cell-based, Canis lupus familiaris. The conditions noted are these: dog, mdck-ii. The gist of the method: as §1
Series [15] concerns the target T3, ABCG2. Briefly: Asymmetry efflux ratio in MDCK2 cells expressing rat ABCG2 assessed as ABCG2-mediated drug transport ratio at 3 uM after 0.5 to 1 hrs by HPLC method. The format is ADME, cell-based. The gist of the method: as §1
Series [16] in a line: Asymmetry efflux ratio in MDCK2 cells assessed as drug transport ratio at 3 uM after 0.5 to 1 hrs by HPLC method. Type of series: ADME, cell-based, Canis lupus familiaris, MDCK-II. The conditions noted are these: dog, MDCK. Put shortly: as §1
Series [17] in a line: Observed permeability in MDCK2 cells assessed as apical to basolateral transport at 3 to 200 uM after 0.5 to 1 hrs by HPLC method. The conditions noted are these: dog, mdck-ii. The format is ADME, cell-based, Canis lupus familiaris. Put shortly: as §1
Series [18] addresses T4, Broad substrate specificity ATP-binding cassette transporter ABCG2 (Rattus norvegicus, UniProt Q80W57).
T4 sequence (Q80W57 whole entry): T3 sequence (Q80W57 whole entry)
Nature of the series: Observed permeability in MDCK2 cells expressing rat ABCG2 assessed as ABCG2-mediated basolateral to apical transport at 10 uM after 0.5 to 1 hrs by HPLC method. The format is ADME, cell-based. The note with it: mdck-ii. The gist of the method:
as §1

In general, efflux ratio refers to a quotient of directional permeabilities that is used to spot active efflux. Regarding `COc1ccnc(C[S@+]([O-])c2nc3cc(OC(F)F)ccc3[nH]2)c1OC`, the Papp in series [1] was 126 uL/hr/cm2; in [3], 16.9 uL/hr/cm2; in series [6], 255 uL/hr/cm2; in series [7], 123 uL/hr/cm2; in series [8], 130 uL/hr/cm2; in series [10], 132 uL/hr/cm2. The Papp in series [11] stood at 135 uL/hr/cm2; in series [14] it was 127 uL/hr/cm2; in series [17], 121 uL/hr/cm2; in series [18], 224 uL/hr/cm2. Also, the efflux ratio at 10 µM on ABCG2 [2] worked out at 8.06; on ABCG2 [4] it was 7.44; in series [5], 1.06. Further, the values for the efflux ratio at 200 µM at ABCG2 [9] and at ABCG2 [12] were 1.07 and 1, respectively. Moreover, the efflux ratio at 30 µM in series [13] worked out at 1.07. Moreover, the efflux ratio at 3 µM came out at 34 at ABCG2 [15] and 1.01 in [16].
On to `COc1ccnc(C[S@@+]([O-])c2nc3cc(OC(F)F)ccc3[nH]2)c1OC`, for which the Papp in series [1] turned out to be 135 uL/hr/cm2; in [3] it was 30 uL/hr/cm2; in [6], 246 uL/hr/cm2; in [7] it was 116 uL/hr/cm2; in [8] it was 121 uL/hr/cm2; in series [10] it was 179 uL/hr/cm2. The Papp in [11] is listed as 140 uL/hr/cm2; in series [14], 126 uL/hr/cm2; in series [17] it was 121 uL/hr/cm2; in [18], 229 uL/hr/cm2. For the same compound, the efflux ratio at 10 µM on ABCG2 [2] turned out to be 5.81; at ABCG2 [4] it was 11; in series [5], 1.07. Besides, the efflux ratio at 200 µM is 1.29 at ABCG2 [9] and 1.42 at ABCG2 [12]. In addition, in series [13], the efflux ratio at 30 µM was 1.06. Moreover, the efflux ratio at 3 µM was 18.7 at ABCG2 [15] and 1.01 in series [16].

Values taken from ChEMBL document CHEMBL3525931, “Stereoselective interaction of pantoprazole with ABCG2. II. In vitro flux analysis” (Drug Metab Dispos, 2012).
